Assay results taken from ChEMBL document CHEMBL1151781, “Selectivity of inhibitors of endocannabinoid biosynthesis evaluated by activity-based protein profiling” (Bioorg Med Chem Lett, 2008).
The source made the active and inactive calls. The rule behind the calls is not given here.

Experiments:
[1] = molecular target: T1, Diacylglycerol lipase-alpha (Mus musculus) (UniProt Q6WQJ1); assay: Inhibition of DAGLalpha in mouse brain assessed as >15 average spectral count at 50 uM treated for 30 mins by ABPP-MudPIT assay; assay type: tissue-based
T1 sequence (whole entry): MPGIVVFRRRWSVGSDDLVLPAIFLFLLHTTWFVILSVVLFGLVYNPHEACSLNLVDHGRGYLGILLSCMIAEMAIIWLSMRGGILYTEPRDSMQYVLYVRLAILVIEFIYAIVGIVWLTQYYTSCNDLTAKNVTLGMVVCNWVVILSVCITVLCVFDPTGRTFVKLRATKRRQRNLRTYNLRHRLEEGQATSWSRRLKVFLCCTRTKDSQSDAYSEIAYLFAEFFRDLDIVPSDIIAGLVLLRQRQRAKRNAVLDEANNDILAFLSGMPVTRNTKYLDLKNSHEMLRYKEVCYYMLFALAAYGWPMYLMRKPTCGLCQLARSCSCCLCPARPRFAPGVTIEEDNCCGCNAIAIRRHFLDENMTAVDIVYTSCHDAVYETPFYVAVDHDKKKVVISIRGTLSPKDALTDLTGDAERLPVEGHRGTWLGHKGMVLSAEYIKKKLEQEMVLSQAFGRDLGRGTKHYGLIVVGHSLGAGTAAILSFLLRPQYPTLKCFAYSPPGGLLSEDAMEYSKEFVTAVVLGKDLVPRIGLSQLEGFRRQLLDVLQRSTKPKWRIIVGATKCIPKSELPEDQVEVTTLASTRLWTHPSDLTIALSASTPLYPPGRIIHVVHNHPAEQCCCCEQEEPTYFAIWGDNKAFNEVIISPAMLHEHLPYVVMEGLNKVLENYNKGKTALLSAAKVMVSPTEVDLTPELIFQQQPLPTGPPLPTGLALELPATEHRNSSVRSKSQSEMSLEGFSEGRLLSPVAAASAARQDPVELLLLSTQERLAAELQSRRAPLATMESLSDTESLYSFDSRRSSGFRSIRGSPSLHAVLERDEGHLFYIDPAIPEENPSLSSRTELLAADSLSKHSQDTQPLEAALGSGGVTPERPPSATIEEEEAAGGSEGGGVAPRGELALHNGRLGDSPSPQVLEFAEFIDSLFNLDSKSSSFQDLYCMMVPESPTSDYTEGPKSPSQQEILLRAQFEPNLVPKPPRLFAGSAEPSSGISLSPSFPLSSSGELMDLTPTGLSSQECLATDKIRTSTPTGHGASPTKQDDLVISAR

[2] = molecular target: T2, Lysophosphatidylserine lipase ABHD12 (Mus musculus) (UniProt Q99LR1); assay: Inhibition of ABHD12 in mouse brain at 0.01 to 100 uM treated for 30 mins by SDS-PAGE using rhodamine-tagged FP probe; assay type: tissue-based
T2 sequence (whole entry): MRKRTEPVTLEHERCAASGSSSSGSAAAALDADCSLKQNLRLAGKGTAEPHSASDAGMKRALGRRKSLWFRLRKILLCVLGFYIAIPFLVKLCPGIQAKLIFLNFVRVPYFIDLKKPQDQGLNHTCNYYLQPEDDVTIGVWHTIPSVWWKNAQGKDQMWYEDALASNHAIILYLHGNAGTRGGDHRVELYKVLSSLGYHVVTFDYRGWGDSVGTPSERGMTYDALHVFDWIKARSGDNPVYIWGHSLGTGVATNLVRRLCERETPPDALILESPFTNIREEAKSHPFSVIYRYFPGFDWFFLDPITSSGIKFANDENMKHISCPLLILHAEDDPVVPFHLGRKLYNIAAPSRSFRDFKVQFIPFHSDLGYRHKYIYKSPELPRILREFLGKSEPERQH
Outline: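 Mouse brain membrane proteome preincubated with inhibitor across 0.01-100 μM for 30 min. A rhodamine-tagged fluorophosphonate probe (FP-Rh) was then added for 60 min. Samples were resolved by SDS-PAGE, and probe labeling of each hydrolase band was read by in-gel fluorescence scanning.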

[3] = molecular target: T3, Diacylglycerol lipase-beta (Mus musculus) (UniProt Q91WC9); assay: Inhibition of DAGLbeta in mouse brain assessed as >15 average spectral count at 50 uM treated for 30 mins by ABPP-MudPIT assay; assay type: tissue-based
T3 sequence (whole entry): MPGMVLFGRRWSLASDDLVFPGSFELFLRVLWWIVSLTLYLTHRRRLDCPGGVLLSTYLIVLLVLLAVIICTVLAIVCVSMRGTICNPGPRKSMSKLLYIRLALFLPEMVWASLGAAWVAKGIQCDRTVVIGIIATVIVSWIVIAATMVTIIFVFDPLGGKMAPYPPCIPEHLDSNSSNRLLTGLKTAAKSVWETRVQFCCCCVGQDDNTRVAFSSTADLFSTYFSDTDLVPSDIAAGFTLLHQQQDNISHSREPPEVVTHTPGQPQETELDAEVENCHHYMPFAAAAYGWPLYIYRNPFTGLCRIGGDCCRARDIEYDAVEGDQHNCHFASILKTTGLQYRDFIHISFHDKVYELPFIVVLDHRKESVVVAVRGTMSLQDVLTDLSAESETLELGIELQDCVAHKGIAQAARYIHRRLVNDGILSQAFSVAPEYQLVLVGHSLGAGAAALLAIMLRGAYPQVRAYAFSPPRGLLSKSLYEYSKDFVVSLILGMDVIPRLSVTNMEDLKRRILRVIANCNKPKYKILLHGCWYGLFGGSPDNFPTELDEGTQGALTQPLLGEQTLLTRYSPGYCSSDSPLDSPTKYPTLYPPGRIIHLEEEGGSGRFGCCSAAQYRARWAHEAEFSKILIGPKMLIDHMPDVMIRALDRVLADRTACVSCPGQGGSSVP

[4] = molecular target: Platelet-activating factor acetylhydrolase (Homo sapiens, UniProt Q13093); assay: Inhibition of recombinant PLA2g7 transfected in HEK293T cells by SDS-PAGE using rhodamine-tagged FP probe; assay type: cell-based, HEK-293T
Sequence of Platelet-activating factor acetylhydrolase (Q13093 whole entry): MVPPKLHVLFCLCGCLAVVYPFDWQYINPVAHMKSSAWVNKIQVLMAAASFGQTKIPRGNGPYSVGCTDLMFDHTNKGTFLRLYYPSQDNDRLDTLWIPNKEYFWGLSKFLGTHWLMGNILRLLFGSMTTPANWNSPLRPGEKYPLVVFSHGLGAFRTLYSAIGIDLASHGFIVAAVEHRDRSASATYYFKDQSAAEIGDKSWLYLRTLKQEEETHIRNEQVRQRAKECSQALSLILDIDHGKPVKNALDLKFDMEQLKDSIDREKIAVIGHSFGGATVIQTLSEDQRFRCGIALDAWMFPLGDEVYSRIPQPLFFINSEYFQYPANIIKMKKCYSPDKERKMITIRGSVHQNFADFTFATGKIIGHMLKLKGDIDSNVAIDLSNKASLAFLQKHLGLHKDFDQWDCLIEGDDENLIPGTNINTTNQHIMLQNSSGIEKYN
Outline: (§1)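 HEK293T cells were transfected with cDNA for the target hydrolase. The transfected proteome was treated with inhibitor across 0.01-100 μM, then labeled with rhodamine-tagged fluorophosphonate probe (FP-Rh). Loss of probe labeling was read to give IC50. Values are means ± standard errors of three independent experiments.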

[5] = molecular target: Neutral cholesterol ester hydrolase 1 (Homo sapiens, UniProt Q6PIU2); assay: Inhibition of recombinant KIAA1363 transfected in HEK293T cells by SDS-PAGE using rhodamine-tagged FP probe; assay type: cell-based, HEK-293T; outline: as §1
Sequence of Neutral cholesterol ester hydrolase 1 (Q6PIU2 whole entry): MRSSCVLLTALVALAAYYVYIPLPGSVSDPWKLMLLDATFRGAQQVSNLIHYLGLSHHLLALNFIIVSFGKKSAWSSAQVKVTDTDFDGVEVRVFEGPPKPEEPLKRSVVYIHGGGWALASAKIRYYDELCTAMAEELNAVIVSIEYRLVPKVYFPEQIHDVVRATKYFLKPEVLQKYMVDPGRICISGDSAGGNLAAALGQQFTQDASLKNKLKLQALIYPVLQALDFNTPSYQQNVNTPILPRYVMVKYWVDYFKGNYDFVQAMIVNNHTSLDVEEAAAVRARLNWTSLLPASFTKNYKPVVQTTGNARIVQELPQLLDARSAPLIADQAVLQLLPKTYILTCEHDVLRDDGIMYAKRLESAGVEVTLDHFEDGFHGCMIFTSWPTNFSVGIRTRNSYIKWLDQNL

[6] = molecular target: T3, Diacylglycerol lipase-beta (Mus musculus); assay: Inhibition of DAGLbeta in mouse brain assessed as >15 average spectral count at 5 uM treated for 30 mins by ABPP-MudPIT assay; assay type: tissue-based

Row | Compound | Activity [1] | Activity [2] | Activity [3] | IC50 [4] [µM] | IC50 [5] [µM] | Activity [6]
1 | O=C(NCCCCCCNC(=O)ON=C1CCCCC1)ON=C1CCCCC1 | inactive | Active | inactive | 11 | 10 | inactive
2 | CCCCCCCCCCC[C@@H](C[C@@H]1OC(=O)[C@H]1CCCCCC)OC(=O)[C@H](CC(C)C)NC=O [ORLISTAT] | inactive | Active | inactive | 0.05 | > 100 | inactive
